Tests used:
Cavia porcellus [1] = assay: Compound was tested for the inhibition of guinea pig active lung anaphylaxis (ALA) at 1 mg/kg iv; assay type: functional
Outline: (§1)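 Guinea pigs were sensitized with egg albumin 1 mg sc plus Bordetella pertussis vaccine adjuvant. Two weeks later: pentobarbital 65 mg/kg ip, then trachea, jugular vein and carotid cannulated. Drug given iv before an iv egg albumin challenge (0.5 mg/kg). Airway resistance (bronchoconstriction) and arterial pressure monitored. %inhibition given as mean ± SE; ED50 iv with 95% confidence limits.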

Rattus norvegicus [2] = assay: Compound was tested for the inhibition of rat passive cutaneous anaphylaxis (PCA) administered intraperitoneally; assay type: functional; conditions: ip
Outline: (§2)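 Male Sprague-Dawley rats were given 0.05 mL of high-titer IgE rat anti-ovalbumin antiserum intradermally. 24 h later: iv ovalbumin plus Evans Blue in saline, with simultaneous intradermal serotonin and histamine. Drug given ip 1 h before antigen. At 30 min, skin was reflected and wheal size and colour scored against a chart. %inhibition = (1 − mean treated/mean control score)×100. Dunnett's test, p ≤ 0.05.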

Rattus norvegicus [3] = assay: Compound was tested […] for the inhibition of serotonin release in rat peritoneal cell; assay type: functional
Rattus norvegicus [4] = assay: Compound was tested for percent inhibition, at 0.37 mg/kg administered intraperitoneally against histamine; assay type: functional; conditions: ip, route intraperitoneal; outline: as §2
Rattus norvegicus [5] = assay: Compound was tested for percent inhibition, at 0.37 mg/kg administered intraperitoneally against serotonin by Dunnett's test; assay type: functional; conditions: ip, route intraperitoneal; outline: as §2
Rattus norvegicus [6] = assay: Compound was tested for percent inhibition, at 3.3 mg/kg administered intraperitoneally against histamine by Dunnett's test; assay type: functional; conditions: ip, route intraperitoneal; outline: as §2
Rattus norvegicus [7] = assay: Compound was tested for percent inhibition, at 3.3 mg/kg administered intraperitoneally against rat passive cutaneous anaphylaxis by Dunnett's test; assay type: functional; conditions: ip, route intraperitoneal; outline: as §2
Rattus norvegicus [8] = assay: Compound was tested for percent inhibition, at 3.3 mg/kg administered intraperitoneally against serotonin by Dunnett's test; assay type: functional; conditions: ip, route intraperitoneal; outline: as §2
Rattus norvegicus [9] = assay: Compound was tested for the inhibition of rat passive cutaneous anaphylaxis (PCA) at 0.37 mg/kg dose ip (1h pretreatment); assay type: functional; conditions: route intraperitoneal; outline: as §2
Rattus norvegicus [10] = assay: Compound was tested for the inhibition of rat passive cutaneous anaphylaxis (PCA) at 10 mg/kg dose ip (1h pretreatment); assay type: functional; conditions: route intraperitoneal
Cavia porcellus [11] = assay: Compound was tested for the inhibition of guinea pig active lung anaphylaxis (ALA) administered intravenously; assay type: functional; conditions: iv; outline: as §1
Rattus norvegicus [12] = assay: Compound was tested for percent inhibition, at 0.12 mg/kg administered intraperitoneally against histamine; assay type: functional; conditions: ip, read-out: Inhibition, route intraperitoneal; outline: as §2
Rattus norvegicus [13] = assay: Compound was tested for percent inhibition, at 0.12 mg/kg administered intraperitoneally against rat passive cutaneous anaphylaxis by Dunnett's test; assay type: functional; conditions: ip, read-out: Inhibition, route intraperitoneal; outline: as §2
Rattus norvegicus [14] = assay: Compound was tested for percent inhibition, at 0.12 mg/kg administered intraperitoneally against serotonin by Dunnett's test; assay type: functional; conditions: ip, read-out: Inhibition, route intraperitoneal; outline: as §2
Rattus norvegicus [15] = assay: Compound was tested for percent inhibition, at 0.37 mg/kg administered intraperitoneally against histamine by Dunnett's test; assay type: functional; conditions: ip, route intraperitoneal; outline: as §2
Cavia porcellus [16] = assay: Compound was tested for the inhibition of guinea pig active lung anaphylaxis (ALA) at 100 mg/kg iv; assay type: functional; outline: as §1
Rattus norvegicus [17] = assay: Compound was tested for the inhibition of rat passive cutaneous anaphylaxis (PCA) at 10 mg/kg dose iv (5 min pretreatment); assay type: functional
Outline: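 Rat skin IgE/ovalbumin PCA with simultaneous intradermal histamine and serotonin wheals. Drug given iv 5 min before the iv ovalbumin/Evans Blue challenge. Read 30 min later by wheal size and colour score. %inhibition = (1 − mean treated/mean control score)×100. Dunnett's test, p ≤ 0.05.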

Rattus norvegicus [18] = assay: Compound was tested for percent inhibition, at 1 mg/kg administered intravenously against histamine; conditions: iv, read-out: Inhibition
Rattus norvegicus [19] = assay: Compound was tested for percent inhibition, at 10 mg/kg administered intravenously against histamine by Dunnett's test; conditions: iv
Rattus norvegicus [20] = assay: Compound was tested for percent inhibition, at 10 mg/kg administered intravenously against serotonin by Dunnett's test; conditions: iv
Rattus norvegicus [21] = assay: Compound was tested for percent inhibition, at 1 mg/kg administered intravenously against rat passive cutaneous anaphylaxis by Dunnett''s test; conditions: iv, read-out: Inhibition
Cavia porcellus [22] = assay: Compound was tested for the inhibition of guinea pig active lung anaphylaxis (ALA) at 0.001 mg/kg iv; assay type: functional; outline: as §1
Cavia porcellus [23] = assay: Inhibition of guinea pig ALA at a dose of 1 mg/kg 1 hr after postdosing intraperitoneally; assay type: functional; conditions: ip, route intraperitoneal
Outline: (§3)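 Guinea pigs were sensitized with egg albumin 1 mg sc plus pertussis vaccine adjuvant. Two weeks later they were anesthetized (pentobarbital 65 mg/kg ip) and cannulated. Drug was given ip or orally at 1 mg/kg. Challenge with egg albumin 0.5 mg/kg iv at 1, 7, 8 or 24 h post-dose, with bronchoconstriction measured. %inhibition given as mean ± SD.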

Cavia porcellus [24] = assay: Inhibition of guinea pig ALA at a dose of 1 mg/kg 1 hr after postdosing orally; assay type: functional; conditions: route oral; outline: as §3
Cavia porcellus [25] = assay: Inhibition of guinea pig ALA at a dose of 1 mg/kg 24 hr after postdosing intraperitoneally; assay type: functional; conditions: ip, route intraperitoneal; outline: as §3
Cavia porcellus [26] = assay: Inhibition of guinea pig ALA at a dose of 1 mg/kg 24 hr after postdosing orally; assay type: functional; conditions: route oral; outline: as §3
Cavia porcellus [27] = assay: Inhibition of guinea pig ALA at a dose of 1 mg/kg 7 hr after postdosing intraperitoneally; assay type: functional; conditions: ip, route intraperitoneal; outline: as §3
Cavia porcellus [28] = assay: Inhibition of guinea pig ALA at a dose of 1 mg/kg 8 hr after postdosing orally; assay type: functional; conditions: route oral; outline: as §3
Cavia porcellus [29] = organism: Cavia porcellus; assay: Compound was tested for the inhibition of guinea pig active lung anaphylaxis (ALA) Percent inhibition; assay type: functional; outline: as §1
Cavia porcellus [30] = assay: Compound was tested for the inhibition of guinea pig active lung anaphylaxis (ALA) Dose administered intravenously; assay type: functional; outline: as §1
Cavia porcellus [31] = assay: Percent inhibition at a dose of 1 mg/kg at given time postdosing intraperitoneally 7 h; assay type: functional; conditions: ip, route intraperitoneal; outline: as §3
Cavia porcellus [32] = assay: Percent inhibition at a dose of 1 mg/kg at given time postdosing orally 1 h; assay type: functional; conditions: route oral; outline: as §3
Cavia porcellus [33] = assay: Percent inhibition at a dose of 1 mg/kg at given time postdosing orally 8 h; assay type: functional; conditions: route oral; outline: as §3
Cavia porcellus [34] = assay: Percent inhibition at a dose of 1 mg/kg at given time postdosing orally 24 h; assay type: functional; conditions: route oral; outline: as §3
Cavia porcellus [35] = assay: Percent inhibition at a dose of 1 mg/kg at given time postdosing intraperitoneally 1 h; assay type: functional; conditions: ip, route intraperitoneal; outline: as §3
Cavia porcellus [36] = assay: Percent inhibition at a dose of 1 mg/kg at given time postdosing intraperitoneally 24 h; assay type: functional; conditions: ip, route intraperitoneal; outline: as §3
Rattus norvegicus [37] = assay: Compound was tested for the inhibition of rat passive cutaneous anaphylaxis (PCA) Dose administered intraperitoneally; assay type: functional; outline: as §2
Rattus norvegicus [38] = assay: Compound was tested for percent inhibition, at 1.1 mg/kg administered intraperitoneally against histamine; assay type: functional; conditions: ip, route intraperitoneal; outline: as §2
Rattus norvegicus [39] = assay: Compound was tested for percent inhibition, at 1.1 mg/kg administered intraperitoneally against serotonin by Dunnett's test; assay type: functional; conditions: ip, route intraperitoneal; outline: as §2
Rattus norvegicus [40] = organism: Rattus norvegicus; assay: Compound was tested for the inhibition of rat passive cutaneous anaphylaxis (PCA) Percent inhibition; assay type: functional; outline: as §2
Rattus norvegicus [41] = assay: Compound was tested […] for the inhibition of serotonin release in rat peritoneal cell

`c1ccc2c(c1)Cn1c(cc3ccccc31)C(N1CCNCC1)=N2` gave an inhibition in vivo at 1 mg/kg (Cavia porcellus [1]) of 82%, an ED50 (Rattus norvegicus [2]) of 0.43 mg/kg and an IC50 (Rattus norvegicus [3]) of 7.38 µM. The inhibition in vivo at 0.37 mg/kg (Rattus norvegicus [4]) was 14.2%, the inhibition in vivo at 0.37 mg/kg (Rattus norvegicus [5]) was 44.5% and the inhibition in vivo at 3.3 mg/kg (Rattus norvegicus [6]) was 55.7%. For the same molecule, the inhibition in vivo at 3.3 mg/kg (Rattus norvegicus [7]) was 92.7%, the inhibition in vivo at 3.3 mg/kg (Rattus norvegicus [8]) was 65.8% and the inhibition in vivo at 0.37 mg/kg (Rattus norvegicus [9]) was 52%.
With `c1ccc2c(c1)Cn1c(cc3ccccc31)C(N1CCOCC1)=N2` the inhibition in vivo at 10 mg/kg (Rattus norvegicus [10]) was 0.4%.
`OCCCN1CCN(C2=Nc3ccccc3Cn3c2cc2ccccc23)CC1` gave an inhibition in vivo at 1 mg/kg (Cavia porcellus [1]) of 64%, an ED50 (Cavia porcellus [11]) of 0.69 mg/kg and an ED50 (Rattus norvegicus [2]) of 0.08 mg/kg. The IC50 (Rattus norvegicus [3]) was 15.2 µM, the inhibition in vivo at 0.12 mg/kg (Rattus norvegicus [12]) was 6.8% and the inhibition in vivo at 0.12 mg/kg (Rattus norvegicus [13]) was 58.8%. For the same molecule, the inhibition in vivo at 0.12 mg/kg (Rattus norvegicus [14]) was 24.9%, the inhibition in vivo at 0.37 mg/kg (Rattus norvegicus [15]) was 53% and the inhibition in vivo at 0.37 mg/kg (Rattus norvegicus [5]) was 53.2%. It also gave an inhibition in vivo at 0.37 mg/kg (Rattus norvegicus [9]) of 92.9%.
Molecule `O=C([O-])c1cc(=O)c2c(OCC(O)COc3cccc4oc(C(=O)[O-])cc(=O)c34)cccc2o1.[Na+].[Na+]` [CROMOLYN SODIUM] has an inhibition in vivo at 100 mg/kg (Cavia porcellus [16]) of 25%, an ED50 (Rattus norvegicus [2]) of 2.55 mg/kg and an IC50 (Rattus norvegicus [3]) of 256 µM. For the same molecule, the inhibition in vivo at 10 mg/kg (Rattus norvegicus [17]) was 97%, the inhibition in vivo at 1 mg/kg (Rattus norvegicus [18]) was 0% and the inhibition in vivo at 10 mg/kg (Rattus norvegicus [19]) was 8.5%. For the same molecule, the inhibition in vivo at 10 mg/kg (Rattus norvegicus [20]) was 21.4% and the inhibition in vivo at 1 mg/kg (Rattus norvegicus [21]) was 37%.
Molecule `CN1CCC(=C2c3ccccc3CC(=O)c3sccc32)CC1` [KETOTIFEN] has an inhibition in vivo at 0.001 mg/kg (Cavia porcellus [22]) of 57%, an ED50 (Cavia porcellus [11]) of 0.002 mg/kg and an inhibition in vivo at 1 mg/kg (Cavia porcellus [23]) of 82%. For the same molecule, the inhibition in vivo at 1 mg/kg (Cavia porcellus [24]) was 68%, the inhibition in vivo at 1 mg/kg (Cavia porcellus [25]) was 6.5% and the inhibition in vivo at 1 mg/kg (Cavia porcellus [26]) was 37%. It also gave an inhibition in vivo at 1 mg/kg (Cavia porcellus [27]) of 68%, an inhibition in vivo at 1 mg/kg (Cavia porcellus [28]) of 73% and an ED50 (Rattus norvegicus [2]) of 0.32 mg/kg. The IC50 (Rattus norvegicus [3]) was 22.9 µM, the inhibition in vivo at 0.37 mg/kg (Rattus norvegicus [4]) was 64.6% and the inhibition in vivo at 0.37 mg/kg (Rattus norvegicus [5]) was 14.8%. The inhibition in vivo at 3.3 mg/kg (Rattus norvegicus [6]) was 62.5%, the inhibition in vivo at 3.3 mg/kg (Rattus norvegicus [7]) was 92.4% and the inhibition in vivo at 3.3 mg/kg (Rattus norvegicus [8]) was 35.3%. For the same molecule, the inhibition in vivo at 0.37 mg/kg (Rattus norvegicus [9]) was 63.3%.
For `O=c1[nH]c2ccccc2n1CCCN1CCN(C(c2ccccc2)c2ccccc2)CC1` [OXATOMIDE], the Inhibition (Cavia porcellus [29]) was 43%, the Dose (Cavia porcellus [30]) was 1 mg/kg and the inhibition in vivo at 1 mg/kg (Cavia porcellus [31]) was 54%. It also gave an inhibition in vivo at 1 mg/kg (Cavia porcellus [32]) of -5%, an inhibition in vivo at 1 mg/kg (Cavia porcellus [33]) of 45% and an inhibition in vivo at 1 mg/kg (Cavia porcellus [34]) of 25%. The inhibition in vivo at 1 mg/kg (Cavia porcellus [35]) was 16%, the inhibition in vivo at 1 mg/kg (Cavia porcellus [36]) was 10.6% and the Dose (Rattus norvegicus [37]) was 1.1 mg/kg. It also gave an ED50 (Rattus norvegicus [2]) of 1.2 mg/kg, an inhibition in vivo at 1.1 mg/kg (Rattus norvegicus [38]) of 38% and an inhibition in vivo at 1.1 mg/kg (Rattus norvegicus [39]) of 35.1%. It also gave an inhibition in vivo at 3.3 mg/kg (Rattus norvegicus [6]) of 49.3%, an inhibition in vivo at 3.3 mg/kg (Rattus norvegicus [7]) of 100% and an inhibition in vivo at 3.3 mg/kg (Rattus norvegicus [8]) of 46.5%. For the same molecule, the Inhibition (Rattus norvegicus [40]) was 69.1% and the IC50 (Rattus norvegicus [41]) was 20.1 µM.
